Reference: ChEMBL document CHEMBL1129286, “In vitro and in vivo studies of benzisoquinoline ligands for the brain synaptic vesicle monoamine transporter” (J Med Chem, 1996)

Columns and labels:
Mus musculus [1] = assay: Competition of compound for the in vivo localization of [11C] Methoxytetrabenazine in mouse Hyphalamus; %ID/g (%injected dose/g); type: functional, organism-based
How it was run: (§1)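 CD-1 mice anesthetized with diethyl ether, given by tail vein a mixture of [11C]methoxytetrabenazine (100-300 µCi) plus 10 mg/kg test compound in 10% ethanol in saline, then allowed to recover. Controls received radiotracer in saline with no competitor. Killed under ether at 15 min, regional brain radioactivity read as %ID/g; mean ± SD, unpaired Student's t-test versus controls.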

[2] = molecular target: Synaptic vesicular amine transporter (Rattus norvegicus, UniProt Q01827); assay: In vitro inhibition of [3H]- Methoxytetrabenazine binding to rat brain vesicular monoamine transporter 2 (VMAT2)
How it was run: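 Autoradiographic competition on rat brain coronal sections (20, caudate-putamen level) on slides. Sections prewashed at 25 °C in sucrose buffer (300 mM sucrose, 50 mM Tris, 1 mM EDTA, pH 8.0), then incubated 3 h with 10 nM [3H]methoxytetrabenazine and test drug from 1 nM. Washed 3 × 3 min, dipped in 4 °C water, air-dried, film-exposed 2 weeks.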

Mus musculus [3] = assay: Competition of compound for the in vivo localization of [11C] Methoxytetrabenazine in mouse Striatum; %ID/g (%injected dose/g); type: functional, organism-based; how it was run: as §1

Chain of Synaptic vesicular amine transporter (Q01827 whole entry): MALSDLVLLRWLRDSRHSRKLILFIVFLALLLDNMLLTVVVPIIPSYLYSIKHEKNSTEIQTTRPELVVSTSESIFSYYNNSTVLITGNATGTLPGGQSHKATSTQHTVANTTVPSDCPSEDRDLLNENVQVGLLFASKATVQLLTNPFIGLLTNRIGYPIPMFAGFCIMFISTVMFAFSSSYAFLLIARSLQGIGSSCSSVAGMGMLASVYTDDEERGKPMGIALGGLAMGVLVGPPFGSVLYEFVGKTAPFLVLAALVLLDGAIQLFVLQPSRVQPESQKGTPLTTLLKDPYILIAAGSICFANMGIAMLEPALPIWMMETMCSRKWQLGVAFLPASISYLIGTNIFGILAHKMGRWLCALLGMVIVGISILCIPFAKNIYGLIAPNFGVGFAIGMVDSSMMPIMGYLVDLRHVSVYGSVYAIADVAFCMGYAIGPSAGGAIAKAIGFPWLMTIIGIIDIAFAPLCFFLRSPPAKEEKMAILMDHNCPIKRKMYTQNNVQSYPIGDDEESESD

Compound	ID/g (Mus musculus [1])	Ki [2]	ID/g (Mus musculus [3])
COc1cc2c(cc1OC)[C@H]1C[C@@](O)(CC(C)C)[C@H](CC(C)C)CN1CC2	2.93%	33 nM	5.33%
COc1cc2c(cc1OC)[C@H]1C[C@](C)(O)[C@H](CC(C)C)CN1CC2	1.79%	12 nM	2.35%
CC[C@]1(O)C[C@@H]2c3cc(OC)c(OC)cc3CCN2C[C@H]1CC(C)C	2%	42 nM	3.24%
COc1cc2c(cc1OC)[C@H]1CC(=O)[C@H](CC(C)C)CN1CC2	1.71%	–	2.26%
COc1cc2c(cc1OC)[C@H]1C[C@@](C)(O)[C@H](CC(C)C)CN1CC2	1.96%	2.6 nM	2.09%
COc1cc2c(cc1OC)[C@H]1C[C@@](O)(C(C)C)[C@H](CC(C)C)CN1CC2	3.06%	136 nM	6.21%
CCC[C@]1(O)C[C@@H]2c3cc(OC)c(OC)cc3CCN2C[C@H]1CC(C)C	1.96%	84 nM	4.26%
